Assay [1] has as its target T1, Fatty-acid amide hydrolase 1 (Rattus norvegicus, UniProt P97612).
T1 sequence (P97612 whole entry): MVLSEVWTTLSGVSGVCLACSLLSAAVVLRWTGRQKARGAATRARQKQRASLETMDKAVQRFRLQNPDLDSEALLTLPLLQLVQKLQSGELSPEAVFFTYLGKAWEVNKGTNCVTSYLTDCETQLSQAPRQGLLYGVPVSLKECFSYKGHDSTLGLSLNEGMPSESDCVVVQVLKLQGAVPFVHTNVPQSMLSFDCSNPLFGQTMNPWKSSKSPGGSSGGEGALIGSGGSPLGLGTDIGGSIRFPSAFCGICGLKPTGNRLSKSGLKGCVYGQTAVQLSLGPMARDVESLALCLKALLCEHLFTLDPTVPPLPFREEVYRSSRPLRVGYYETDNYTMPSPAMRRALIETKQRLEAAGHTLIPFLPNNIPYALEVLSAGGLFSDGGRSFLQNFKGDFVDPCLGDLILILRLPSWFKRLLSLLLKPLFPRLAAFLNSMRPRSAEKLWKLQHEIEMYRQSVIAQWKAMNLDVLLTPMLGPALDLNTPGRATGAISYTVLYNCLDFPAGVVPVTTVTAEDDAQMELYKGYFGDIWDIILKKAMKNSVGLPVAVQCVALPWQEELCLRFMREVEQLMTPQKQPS
The experiment in a line: Inhibition of rat FAAH expressed in Escherichia coli at pH 9.0.

Assay [2] in a line: Selectivity ratio of IC50 for TGH over IC50 for rat FAAH expressed in Escherichia coli.
Assay [3] has as its target T2, Neutral cholesterol ester hydrolase 1 (Homo sapiens, UniProt Q6PIU2).
T2 sequence (Q6PIU2 whole entry): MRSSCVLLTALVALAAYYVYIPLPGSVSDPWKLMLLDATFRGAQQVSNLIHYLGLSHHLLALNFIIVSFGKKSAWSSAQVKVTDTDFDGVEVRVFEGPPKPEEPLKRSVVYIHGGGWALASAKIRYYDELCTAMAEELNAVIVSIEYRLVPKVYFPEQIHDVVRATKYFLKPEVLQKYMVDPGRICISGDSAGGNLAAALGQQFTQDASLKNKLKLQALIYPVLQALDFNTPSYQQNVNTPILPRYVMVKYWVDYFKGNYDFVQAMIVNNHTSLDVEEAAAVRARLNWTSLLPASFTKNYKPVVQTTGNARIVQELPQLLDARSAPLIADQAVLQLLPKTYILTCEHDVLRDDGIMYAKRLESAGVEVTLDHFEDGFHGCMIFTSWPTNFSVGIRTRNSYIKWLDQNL
The assay can be described thus: Inhibition of KIAA1363 hydrolase.

A further assay concerns the target T3, Liver carboxylesterase 1 (Homo sapiens, UniProt P23141).
T3 sequence (P23141 whole entry): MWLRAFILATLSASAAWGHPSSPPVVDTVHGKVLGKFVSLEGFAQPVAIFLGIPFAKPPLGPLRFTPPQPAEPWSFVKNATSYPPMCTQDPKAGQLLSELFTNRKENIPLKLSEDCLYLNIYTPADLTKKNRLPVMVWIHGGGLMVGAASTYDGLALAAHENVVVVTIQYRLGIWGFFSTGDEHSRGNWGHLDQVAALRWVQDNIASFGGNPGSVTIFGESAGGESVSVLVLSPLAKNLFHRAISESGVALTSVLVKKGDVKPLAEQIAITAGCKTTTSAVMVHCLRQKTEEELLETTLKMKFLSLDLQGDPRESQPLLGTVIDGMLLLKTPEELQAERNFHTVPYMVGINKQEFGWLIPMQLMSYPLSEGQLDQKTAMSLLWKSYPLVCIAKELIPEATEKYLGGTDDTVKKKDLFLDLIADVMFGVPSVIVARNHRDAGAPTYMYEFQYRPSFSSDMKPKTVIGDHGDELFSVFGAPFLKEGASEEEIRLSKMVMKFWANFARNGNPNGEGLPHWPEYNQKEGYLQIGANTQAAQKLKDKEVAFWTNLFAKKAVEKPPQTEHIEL
The assay can be described thus: Inhibition of TGH. Put shortly: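 Measured in a proteome-wide selectivity screen that globally profiles mammalian serine hydrolases, with TGH among the enzymes detected. Values are reported as IC50 from this screen rather than as Ki from substrate hydrolysis assays.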

In assay [4] the target is T1, Fatty-acid amide hydrolase 1. The assay can be described thus: Inhibition of rat FAAH expressed in Escherichia coli.

What is called Ki is a dissociation constant, usually derived from enzyme kinetics or from competition with a known ligand. A higher Ki goes with weaker binding. For orientation: IC50 means the point on the concentration scale where inhibition reaches its midpoint. Read a low IC50 as greater potency.

The compound `COC(=O)c1nc(C(=O)CCCCCCc2ccccc2)no1` came in with a Ki in assay [1] of 7 nM. Also, the Ratio IC50 in assay [2] was 20. Further, the IC50 in assay [3] is above 100000 nM; against Liver carboxylesterase 1, 200 nM; in assay [4], 10 nM.
Turning to `O=C(CCCCCCc1ccccc1)c1nnn[nH]1`, the Ki in assay [1] was above 1000 nM. Besides, the Ratio IC50 in assay [2] worked out at 0.13. Also, the results for the IC50 (in assay [3]; on Liver carboxylesterase 1; in assay [4]) were 60000 nM, 80 nM and 600 nM, respectively.
As for `COC(=O)c1cccc(-c2cnc(C(=O)CCCCCCc3ccccc3)s2)n1`, the Ratio IC50 in assay [2] is below 0.4. For the same compound, the figures for the IC50 (in assay [3]; at Liver carboxylesterase 1; in assay [4]) were above 100000 nM, 40000 nM and above 100000 nM, respectively.
The compound `N#Cc1cccc(-c2ccc(C(=O)CCCCCCc3ccccc3)nn2)n1` registered an inhibition constant Ki in assay [1] of 390 nM. The Ratio IC50 in assay [2] came to 1. Further, the IC50 is above 100000 nM in assay [3], 12000 nM against Liver carboxylesterase 1 and 13000 nM in assay [4].
Consider `O=C(CCCCCCc1ccccc1)c1nnc(-c2ccccc2)o1`, for which the Ratio IC50 in assay [2] came out at 10. Besides, the IC50 is above 100000 nM in assay [3], 250 nM against Liver carboxylesterase 1 and 25 nM in assay [4].
For `O=C(CCCCCCc1ccccc1)c1ncon1` the same measures were 0.02, above 100000 nM, 10 nM and 500 nM.
On to `O=C(CCCCCCc1ccccc1)c1nnco1`, for which the Ratio IC50 in assay [2] worked out at 1.5. Further, the IC50 was above 100000 nM in assay [3], 25 nM on Liver carboxylesterase 1 and 1 nM in assay [4].
As for `O=C(CCCCCCc1ccccc1)c1nnc(-c2ccco2)o1`, in assay [2], the Ratio IC50 was 80. Besides, the figures for the IC50 (in assay [3]; on Liver carboxylesterase 1; in assay [4]) were above 100000 nM, 80 nM and 1 nM, respectively.
For `COC(=O)c1cccc(-c2noc(C(=O)CCCCCCc3ccccc3)n2)n1` the same measures were 50, 40000 nM, 150 nM and 3 nM.

These data come from ChEMBL document CHEMBL1155875, “Optimization of the central heterocycle of alpha-ketoheterocycle inhibitors of fatty acid amide hydrolase” (J Med Chem, 2008).
